Among the data in ChEMBL document CHEMBL4145631, “Riluzole-Triazole Hybrids as Novel Chemical Probes for Neuroprotection in Amyotrophic Lateral Sclerosis” (ACS Med Chem Lett, 2018) are Activity values, retold here.

The species named for experiment [1] is Mus musculus. The experiment is described as follows: Neuroprotective activity against kainate-induced cell death in mouse primary motor neurons by cell counting method. The experiment is classed as functional.
The species entered for experiment [2] is Mus musculus. The experiment is described as follows: Neuroprotective activity against kainate-induced cell death in mouse primary motor neurons by caspase activation method. The format is functional.
The species entered for experiment [3] is Mus musculus. Put plainly: Neuroprotective activity against kainate-induced cell death in mouse primary motor neurons by MTT assay. The format is functional. (Tetrazolium dyes change colour on reduction, which living cells bring about.)
Experiment [4] deals with Cortical neurone. Put plainly: Neuroprotective activity against kainate-induced cell death in mouse primary cortical neurons by MTT assay. The experiment is classed as functional, cell-based.
The subject of experiment [5] is Cortical neurone. The experiment is described as follows: Neuroprotective activity against kainate-induced cell damage in mouse primary cortical neurons assessed as reduction in kainate-induced neurofilament loss by measuring increase in MAPK level at 1 uM pretreated followed by kainate challenge measured after 18 hrs by fluorescence assay. The format is functional, cell-based. The conditions noted are these: in the assay text read “MAP2” for “MAPK”. In short, it runs like this:
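Mouse primary cortical neurons cultured as previously described; dendritic processes stained with anti-MAP2 antibody. Cell-profile perimeter measured by image analysis, each condition normalized to kainate-only.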

The test system of experiment [6] is Cortical neurone. Put plainly: Neuroprotective activity against kainate-induced cell death in mouse primary cortical neurons by cell counting method. The experiment is classed as functional, cell-based.
Experiment [7] relates to Cortical neurone. The experiment is described as follows: Neuroprotective activity against kainate-induced cell death in mouse primary cortical neurons by caspase activation method. The experiment is classed as functional, cell-based.
Experiment [8] relates to Cortical neurone. Put plainly: Neuroprotective activity against kainate-induced cell damage in mouse primary cortical neurons assessed as reversal of kainate-induced reduction in calcium flux by fura-2-AM dye based fluorescence assay. The format is functional. In short, it runs like this: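 Mouse primary cortical neurons loaded with fura-2AM for 45 min, washed, then depolarized with 10 mM KCl to drive Ca2+ entry through voltage-gated calcium channels. Flux read on a plate-based system.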
On the technique in general: A change in cytosolic calcium serves as a functional read-out for many receptors and channels.

Activity calls are given as the source filed them. The rule behind the calls is not given here.

For `N=c1sc2cc(OC(F)(F)F)ccc2n1CCn1cc(-c2ccc(Cl)cc2)nn1`, the outcome in the experiment filed under Mus musculus [1], in the experiment filed under Mus musculus [2], in the experiment filed under Mus musculus [3], in the experiment on Cortical neurone [4], in the experiment on Cortical neurone [5] and with Cortical neurone [6] was inactive. Besides, the result in the experiment with Cortical neurone [7] was inactive. Besides, the outcome in the experiment with Cortical neurone [8] was Active.
Consider `CC(C)(C)c1ccc(-c2cn(CCn3c(=N)sc4cc(OC(F)(F)F)ccc43)nn2)cc1`, for which the outcome in the experiment listed under Mus musculus [1], in the experiment filed under Mus musculus [2], in the experiment listed under Mus musculus [3], in the experiment with Cortical neurone [4], in the experiment with Cortical neurone [5] and in the experiment on Cortical neurone [6] was inactive. Besides, the outcome with Cortical neurone [7] was inactive. The result with Cortical neurone [8] was Active.
For `N=c1sc2cc(OC(F)(F)F)ccc2n1CCn1cc(-c2ccccc2Cl)nn1`, the result in the experiment filed under Mus musculus [1], in the experiment filed under Mus musculus [2], in the experiment listed under Mus musculus [3], in the experiment on Cortical neurone [4], in the experiment on Cortical neurone [5] and in the experiment on Cortical neurone [6] was inactive. For the same compound, the result in the experiment with Cortical neurone [7] was inactive. In the experiment on Cortical neurone [8], the outcome was Active.
As to `CCCCc1ccc(-c2cn(CCn3c(=N)sc4cc(OC(F)(F)F)ccc43)nn2)cc1`, the outcome in the experiment listed under Mus musculus [1], in the experiment listed under Mus musculus [2], in the experiment listed under Mus musculus [3], in the experiment on Cortical neurone [4], in the experiment with Cortical neurone [5] and with Cortical neurone [6] was inactive. In the experiment with Cortical neurone [7], the result was inactive. In addition, the result with Cortical neurone [8] was Active.
For the compound `N=c1sc2cc(OC(F)(F)F)ccc2n1CCn1cc(C2CC2)nn1`, the outcome in the experiment filed under Mus musculus [1], in the experiment listed under Mus musculus [2], in the experiment filed under Mus musculus [3], in the experiment on Cortical neurone [4], in the experiment with Cortical neurone [5] and in the experiment on Cortical neurone [6] was inactive. The outcome with Cortical neurone [7] was inactive. Also, in the experiment with Cortical neurone [8], the outcome was Active.
Take `N=c1sc2cc(OC(F)(F)F)ccc2n1CCn1cc(-c2ccccc2N)nn1`: the result in the experiment listed under Mus musculus [1], in the experiment filed under Mus musculus [2], in the experiment filed under Mus musculus [3], in the experiment with Cortical neurone [4], in the experiment with Cortical neurone [6] and with Cortical neurone [7] was inactive. In addition, the outcome in the experiment on Cortical neurone [5] and in the experiment with Cortical neurone [8] was Active.
Consider `COc1ccccc1-c1cn(CCn2c(=N)sc3cc(OC(F)(F)F)ccc32)nn1`, for which the result in the experiment filed under Mus musculus [1], in the experiment filed under Mus musculus [2], in the experiment filed under Mus musculus [3], in the experiment on Cortical neurone [4], in the experiment on Cortical neurone [5] and in the experiment on Cortical neurone [6] was inactive. Further, in the experiment with Cortical neurone [7], the outcome was inactive. Further, the outcome with Cortical neurone [8] was Active.
Consider `N=c1sc2cc(OC(F)(F)F)ccc2n1CCn1cc(CCc2ccccc2)nn1`, for which the result in the experiment filed under Mus musculus [1], in the experiment listed under Mus musculus [2], in the experiment listed under Mus musculus [3], in the experiment on Cortical neurone [4], in the experiment on Cortical neurone [5] and in the experiment with Cortical neurone [6] was inactive. Besides, the result in the experiment on Cortical neurone [7] was inactive. Further, the result with Cortical neurone [8] was Active.
For the compound `N=c1sc2cc(OC(F)(F)F)ccc2n1CCn1cc(-c2ccc(F)cc2F)nn1`, the result in the experiment filed under Mus musculus [1], in the experiment listed under Mus musculus [2], in the experiment listed under Mus musculus [3], in the experiment on Cortical neurone [4], in the experiment on Cortical neurone [5] and with Cortical neurone [6] was inactive. The result in the experiment on Cortical neurone [7] was inactive. Moreover, the outcome with Cortical neurone [8] was Active.
Turning to `N=c1sc2cc(OC(F)(F)F)ccc2n1CCn1cc(-c2cccs2)nn1`, the result in the experiment filed under Mus musculus [1], in the experiment listed under Mus musculus [2], in the experiment listed under Mus musculus [3], with Cortical neurone [4], with Cortical neurone [6] and with Cortical neurone [7] was inactive. For the same compound, the outcome with Cortical neurone [5] and with Cortical neurone [8] was Active.
As for `CCOC(=O)c1cn(CCn2c(=N)sc3cc(OC(F)(F)F)ccc32)nn1`, the outcome in the experiment filed under Mus musculus [1], in the experiment filed under Mus musculus [2], in the experiment filed under Mus musculus [3], with Cortical neurone [4], in the experiment with Cortical neurone [5] and with Cortical neurone [6] was inactive. For the same compound, the outcome in the experiment on Cortical neurone [7] was inactive. Also, in the experiment on Cortical neurone [8], the outcome was Active.
On to `CC(C)(C)c1cn(CCn2c(=N)sc3cc(OC(F)(F)F)ccc32)nn1`, for which the result in the experiment listed under Mus musculus [1], in the experiment listed under Mus musculus [2], in the experiment filed under Mus musculus [3], in the experiment with Cortical neurone [4], in the experiment with Cortical neurone [5] and with Cortical neurone [6] was inactive. The outcome in the experiment on Cortical neurone [7] was inactive. In addition, the result in the experiment with Cortical neurone [8] was Active.
Take `N=c1sc2cc(OC(F)(F)F)ccc2n1CCn1cc(-c2ccc(C(=O)O)cc2)nn1`: the result in the experiment listed under Mus musculus [1], in the experiment listed under Mus musculus [2], in the experiment listed under Mus musculus [3], in the experiment with Cortical neurone [4], in the experiment with Cortical neurone [6] and in the experiment with Cortical neurone [7] was inactive. Besides, the outcome with Cortical neurone [5] and in the experiment on Cortical neurone [8] was Active.
In the case of `Cc1ccc(-c2cn(CCn3c(=N)sc4cc(OC(F)(F)F)ccc43)nn2)cc1`, the result in the experiment listed under Mus musculus [1], in the experiment filed under Mus musculus [2], in the experiment listed under Mus musculus [3], in the experiment on Cortical neurone [4], in the experiment on Cortical neurone [5] and in the experiment on Cortical neurone [6] was inactive. Further, the result with Cortical neurone [7] was inactive. For the same compound, the result in the experiment with Cortical neurone [8] was Active.
For the compound `N#Cc1ccc(-c2cn(CCn3c(=N)sc4cc(OC(F)(F)F)ccc43)nn2)cc1`, the outcome in the experiment listed under Mus musculus [1], in the experiment filed under Mus musculus [2], in the experiment filed under Mus musculus [3], in the experiment on Cortical neurone [4], in the experiment with Cortical neurone [5] and in the experiment with Cortical neurone [6] was inactive. Also, the outcome in the experiment with Cortical neurone [7] was inactive. The result with Cortical neurone [8] was Active.
Turning to `N=c1sc2cc(OC(F)(F)F)ccc2n1CCn1cc(-c2ccsc2)nn1`, the result in the experiment listed under Mus musculus [1], in the experiment listed under Mus musculus [2], in the experiment listed under Mus musculus [3], in the experiment with Cortical neurone [4], in the experiment with Cortical neurone [5] and in the experiment with Cortical neurone [6] was inactive. For the same compound, the result with Cortical neurone [7] was inactive. Further, in the experiment on Cortical neurone [8], the result was Active.
